Compound activity (PubChem BioAssay)
SKKanGAS inh: inhibitors of SKKanGAS S. pyogenes growth in kanamycin (SK-promoter or general growth effect). inhibition, % at 7.5 µM. BacTiter-Glo, 6 h. 300,000 compounds, 1.3% hits;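 active = mean replicate score, as percent of positive control median, at least 50; inconclusive = mean below 50 but one replicate at or above 50; inactive = mean and every replicate below 50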;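 also: strain carries kanamycin resistance gene driven by streptokinase promoter and grows in 40 µg/ml kanamycin; loss of luminescence reflects streptokinase promoter inhibition or plain growth inhibition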
Rtt109 HAT inh: blocks Candida albicans Rtt109/Vps75 acetyltransferase activity; purified Rtt109/Vps75, ThioGlo CoA-SH fluorescence, 4 h; inhibition, % at 34.9 µM; 330,000 compounds, 0.16% hits; AID 540336;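 active = inhibition of at least 50% in every replicate; inconclusive = best replicate reaches 50% inhibition but some replicates fall short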
Target sequence (Q5AAJ8 whole entry, looked up): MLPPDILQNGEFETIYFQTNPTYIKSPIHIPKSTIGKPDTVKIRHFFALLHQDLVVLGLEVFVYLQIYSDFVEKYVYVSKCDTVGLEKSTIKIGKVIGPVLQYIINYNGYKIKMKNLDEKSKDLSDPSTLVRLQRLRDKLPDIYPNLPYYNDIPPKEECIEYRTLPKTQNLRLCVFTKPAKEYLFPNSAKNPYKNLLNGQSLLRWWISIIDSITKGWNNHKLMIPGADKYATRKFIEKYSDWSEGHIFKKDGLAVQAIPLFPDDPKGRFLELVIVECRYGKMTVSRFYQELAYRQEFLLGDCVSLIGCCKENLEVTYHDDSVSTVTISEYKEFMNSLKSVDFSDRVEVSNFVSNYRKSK
CSC inhib: cancer stem cell inhibition | cancer stem cell-like cells viability, luminescence | inhibition, % at 7.5 µM | 300,000 compounds, 1.1% hits | AID 2717; in the data active = inhibition above about 75%; inconclusive = no clear call, values can overlap the other calls; tested in HMLE shEcad cells
PfHsp90 yeast 2: reduces growth (ATP signal) of yeast expressing P. falciparum Hsp90. AID 504621. S. cerevisiae expressing PfHsp90, BacTiter-Glo ATP, 48 h; yeast lacking PDR1 and PDR3 efflux regulators. 310,000 compounds, 0.32% hits. inhibition, % at 9.4 µM;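 active = every replicate shows inhibition above about 80%, whatever the replicate mean, limit read from the data; inconclusive = mean inhibition reaches the set limit but some replicate falls short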
FN deposition inh: fibronectin deposition inhibition; AH1F fibroblasts, Alexa488-fibronectin deposition fluorescence, overnight; 350,000 compounds, 0.086% hits; inhibition, % at 12.6 µM; AID 743247;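 active = mean inhibition across replicates of 30% or more, regardless of how many single replicates reach that level; inconclusive = mean under 30% yet at least half of replicates reach 30%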
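test system = AH1F fibroblasts assembling fluorescent fibronectin matrix | quantity = 10000 AH1F cells per well | buffer or medium = DMEM plus 2% serum, read in PBS | doses = single dose, pinned | incubation = 1 h cell attachment, overnight exposure to compound and label | detection = fluorescence at 485 nm excitation, 525 nm emission | read-out basis = inhibition from reduced deposited-fibronectin fluorescence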
PglD inh: inhibitors of Campylobacter jejuni PglD acetyltransferase; purified PglD enzyme, DTNB colorimetric CoA detection; inhibition, % at 12.5 µM; 360,000 compounds, 0.098% hits; AID 602405; in the data active = inhibition above about 16%, passing the limit was not always enough; inconclusive = no clear call, values can overlap the other calls
Of the large screens only hits and unclear results are named; the others gave an inactive call. Rows were chosen to be rich in hits. Some 1.7% of all compounds tested hit in one or more screens of this group.

C[C@H]1CN([C@@H](C)CO)C(=O)Cc2cc(NC(=O)CCN3CCOCC3)ccc2O[C@@H]1CN(C)Cc1ccccc1	none (no result: SKKanGAS inh, Rtt109 HAT inh, CSC inhib, PfHsp90 yeast 2, FN deposition inh)
c1ccc(-c2c3ccccc3nc3[nH]c4ccccc4c23)cc1	SKKanGAS inh 96, CSC inhib 79 (no result: FN deposition inh)
CC(C)NC(=O)N(C)C[C@H]1Oc2ccc(NC(=O)Cc3cn(C)c4ccccc34)cc2C(=O)N([C@H](C)CO)C[C@H]1C	none (no result: SKKanGAS inh, Rtt109 HAT inh, CSC inhib, PfHsp90 yeast 2, FN deposition inh)
CN1C(=O)c2cc(NC(=O)NC3CCCC3)ccc2OC[C@@H]2O[C@H](CC(=O)O)CC[C@H]21	none (no result: SKKanGAS inh, Rtt109 HAT inh, CSC inhib, PfHsp90 yeast 2)
CSc1nc2sc3c(c2c(=O)n1CC(C)C)CC(C)(C)OC3	CSC inhib 75 (no result: Rtt109 HAT inh, PfHsp90 yeast 2)
O=C(NC1CCCCC1)NC1C2CC3CC(C2)CC1C3 (centres undefined)	SKKanGAS inh 54
C[C@H](CO)N1C[C@H](C)[C@@H](CN(C)CC2CC2)OCCCC[C@H](C)Oc2ccc(NS(C)(=O)=O)cc2C1=O	none (no result: SKKanGAS inh, Rtt109 HAT inh, CSC inhib, PfHsp90 yeast 2)
C[C@H]1CN([C@@H](C)CO)C(=O)c2cccc(NS(=O)(=O)c3cccs3)c2O[C@@H]1CN(C)Cc1ccccc1	none (no result: SKKanGAS inh, Rtt109 HAT inh, CSC inhib, PfHsp90 yeast 2, FN deposition inh)
CCOC(=O)c1sc2ncnc(N3CCN(c4ccc(OC)cc4)CC3)c2c1C	SKKanGAS inh 69 (no result: FN deposition inh)
O=C(O)c1cc(-c2ccc(/C=C3\NC(=O)N(c4ccccc4)C3=O)o2)ccc1Cl	none
CN(C)c1nc(N/N=C/c2ccccc2O)nc(Nc2ccc(F)cc2)n1	SKKanGAS inh 93 (no result: Rtt109 HAT inh, PglD inh)
O=C1C=CC2(C=C1)O[C@H](Cc1ccccc1)[C@@H](Cc1ccccc1)O2	FN deposition inh 41 (no result: SKKanGAS inh, CSC inhib, PglD inh)
CC(C)C[C@@H](CO)N(Cc1ccccc1)S(=O)(=O)N(Cc1ccccc1)[C@@H](CO)CC(C)C	CSC inhib 126 (no result: SKKanGAS inh, FN deposition inh)
O=C(C[C@@H]1CC[C@H]2[C@@H](COC[C@@H](O)CN2C(=O)Nc2cc(Cl)cc(Cl)c2)O1)NCC1CC1	none (no result: SKKanGAS inh, Rtt109 HAT inh, CSC inhib, PfHsp90 yeast 2)
O=C(CCSc1nc2ccccc2s1)N/N=C/c1c(O)ccc2ccccc12	CSC inhib 80 (no result: FN deposition inh)
COC(=O)N=Nc1c(O)[nH]c2ccc(Br)cc12	none
Cc1noc(C)c1NC(=O)Nc1ccc2c(c1)C(=O)N([C@H](C)CO)C[C@@H](C)[C@H](CN(C)C)OCCCC[C@H](C)O2	none (no result: SKKanGAS inh, Rtt109 HAT inh, CSC inhib, PfHsp90 yeast 2, FN deposition inh)
O=C(Nc1nc(-c2nc3ccccc3s2)cs1)c1ccc(S(=O)(=O)N2CCOCC2)cc1	Rtt109 HAT inh 62.1 (no result: FN deposition inh)
O=C(CCN1C(=O)S/C(=C\C=C\c2ccccc2)C1=O)Nc1ccc(O)cc1	none
O=[N+]([O-])c1ccc(NC(c2ccccc2)c2ccc3cccnc3c2O)cc1 (centres undefined)	PfHsp90 yeast 2 113 (no result: SKKanGAS inh, CSC inhib)
Cn1c(N=Nc2ccccc2)nc2ccccc21	none
CC(=O)[C@@]1(O)C(C)CC2C3C=C(C)C4=Cc5c(cnn5-c5ccccc5)C[C@]4(C)C3C(O)C[C@@]21C (some centres undefined)	SKKanGAS inh 64, CSC inhib 100
O=C(CN1c2ccccc2Sc2ccccc21)NNC(=S)Nc1ccc(Cl)cc1Cl	SKKanGAS inh 111, CSC inhib inconclusive (no result: FN deposition inh, PglD inh)
N#CCC(=O)Nc1ccc(C(=O)NNC(=S)NC2CCCCC2)cc1	none (no result: SKKanGAS inh, Rtt109 HAT inh, PfHsp90 yeast 2)
CCOc1cc(/C=C2\SC(=N)N(c3nccs3)C2=O)ccc1OCCN1CCOCC1	SKKanGAS inh 80
O=C(CNc1ccc2ccccc2c1)N/N=C/c1ccc([N+](=O)[O-])o1	SKKanGAS inh 83.0
O=[S@]1Oc2ccccc2-c2ccccc21	PfHsp90 yeast 2 110
O=S(=O)(NC1CCCCCC1)c1ccc(Br)s1	PfHsp90 yeast 2 88
O=C(Nc1ccc2c(c1)[C@H]1C[C@H](CC(=O)N3CCc4ccccc4C3)O[C@@H](CO)[C@H]1O2)NC1CCCC1	none (no result: SKKanGAS inh, Rtt109 HAT inh, CSC inhib, PfHsp90 yeast 2, FN deposition inh)
Cc1ccc(Cl)cc1N1CCN(C(CC(C)C)c2nnnn2CC2CCCO2)CC1 (centres undefined)	CSC inhib 101 (no result: FN deposition inh)
COc1cccc(C(NC(C)=O)c2ccc3cccnc3c2O)c1 (centres undefined)	none
C[C@H]1CN([C@@H](C)CO)C(=O)c2c(c3ccccc3n2C)-c2ccccc2CO[C@@H]1CN(C)Cc1ccccc1C(F)(F)F	none (no result: SKKanGAS inh, Rtt109 HAT inh, CSC inhib, PfHsp90 yeast 2, PglD inh)
Cc1ccccc1N=C(NOCc1ccc(Cl)cc1Cl)c1nonc1N	CSC inhib 98 (no result: PglD inh)
CC(C)Cc1csc(NC(=O)c2ccccc2Cl)c1C(=O)O	none (no result: PglD inh)
